The species entered for test [1] is Mus musculus. In words: Anti-inflammatory potency was measured in mice by modification of the croton oil ear assay. Also on record: reference not given here.
The species entered for test [2] is Mus musculus. In words: Anti-inflammatory potency was measured in mice at 5 hours by modification of the Tonelli croton oil ear assay. The format is functional. An outline of the steps: (§1)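 Topical dosing in mice. Compounds at 10^-4% to 10^-6% (w/v) were dissolved in 0.6–0.7% croton oil, in a vehicle of pyridine/water/diethyl ether 20:5:74 (v/v). 10 µL was applied to the inner aspect of both pinnae daily for 5 days. Animals were killed 5 h after the last dose, and 6-mm ear punch biopsies were weighed. Potency was calculated relative to betamethasone 17-valerate from the mean left-plus-right ear punch weights.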

The species entered for test [3] is Mus musculus. In words: Anti-inflammatory potency was measured in mice at 5 hours by modification of the croton oil ear assay. It counts as functional. An outline of the steps: as §1

As for `C[C@@H]1C[C@H]2[C@@H]3CCC4=CC(=O)C=C[C@]4(C)[C@@]3(Cl)[C@@H](O)C[C@]2(C)[C@@]1(OC(=O)c1ccco1)C(=O)CF`, the results for the Potency in the test listed under Mus musculus [1] and in the test filed under Mus musculus [2] were 4.4 and 1.4, respectively.

`CC(=O)OCC(=O)[C@@]1(OC(=O)c2cccs2)[C@H](C)CC2C3CCC4=CC(=O)C=CC4(C)[C@@]3(F)C(O)CC21C` (stereo partly drawn): the Potency in the test listed under Mus musculus [1] was 2.9; in the test filed under Mus musculus [2] it was 1.6.

As for `CC(=O)OCC(=O)[C@@]1(OC(=O)c2ccc(C)s2)[C@H](C)CC2C3CCC4=CC(=O)C=CC4(C)[C@@]3(F)C(O)CC21C` (stereo partly drawn), the Potency in the test filed under Mus musculus [1] came to 1.7; in the test listed under Mus musculus [2], 2.4.

As to `CCC(=O)OCC(=O)[C@@]1(OC(=O)c2ccco2)[C@H](C)CC2C3CCC4=CC(=O)C=CC4(C)[C@@]3(F)C(O)CC21C` (stereo partly drawn), the Potency in the test filed under Mus musculus [1] is 6.8; in the test listed under Mus musculus [2], 2.1.

As for `COCC(=O)OCC(=O)[C@@]1(OC(=O)c2ccco2)[C@H](C)CC2C3CCC4=CC(=O)C=CC4(C)[C@@]3(F)C(O)CC21C` (stereo partly drawn), the Potency in the test filed under Mus musculus [1] is recorded as 3.2; in the test filed under Mus musculus [2] it was 0.8.

In turn, `COCC(=O)OCC(=O)[C@@]1(OC(=O)c2ccco2)[C@H](C)CC2C3CCC4=CC(=O)C=CC4(C)[C@@]3(Cl)C(O)CC21C` (stereo partly drawn) had a Potency in the test listed under Mus musculus [1] of 4.3.

For `CC(=O)OCC(=O)[C@@]1(OC(=O)c2ccoc2)[C@H](C)CC2C3CCC4=CC(=O)C=CC4(C)[C@@]3(F)C(O)CC21C` (stereo partly drawn), the Potency was found to be 3.2 in the test filed under Mus musculus [1] and 2.9 in the test listed under Mus musculus [2].

In the case of `C[C@@H]1CC2C3CCC4=CC(=O)C=CC4(C)[C@@]3(Cl)C(O)CC2(C)[C@@]1(OC(=O)c1ccco1)C(=O)CCl` (stereo partly drawn), the Potency was 6.1 in the test listed under Mus musculus [1] and 1 in the test listed under Mus musculus [2].

Consider `CC(=O)OCC(=O)[C@@]1(OC(=O)c2ccco2)[C@H](C)CC2C3CCC4=CC(=O)C=CC4(C)[C@@]3(F)C(O)CC21C` (stereo partly drawn), for which the figures for the Potency in the test filed under Mus musculus [1] and in the test listed under Mus musculus [2] were 2.2 and 1.7, respectively.

Turning to `C[C@H]1CC2C3CCC4=CC(=O)C=CC4(C)[C@@]3(F)C(O)CC2(C)[C@@]1(OC(=O)c1ccco1)C(=O)CCl` (stereo partly drawn), the values for the Potency in the test filed under Mus musculus [1] and in the test listed under Mus musculus [2] were 0.9 and 0.6, respectively.

With `C=C1CC2C3CCC4=CC(=O)C=CC4(C)C3(Cl)C(O)CC2(C)[C@@]1(OC(=O)c1ccco1)C(=O)COC(C)=O` (stereo partly drawn), the Potency stood at 2.2 in the test filed under Mus musculus [3] and 2.3 in the test listed under Mus musculus [2].

On to `CC(=O)OCC(=O)[C@@]1(OC(=O)c2ccco2)[C@H](C)CC2C3CCC4=CC(=O)C=CC4(C)[C@@]3(Cl)C(O)CC21C` (stereo partly drawn), for which the figures for the Potency in the test filed under Mus musculus [1] and in the test filed under Mus musculus [2] were 4.4 and 1.7, respectively.

Turning to `C[C@@H]1CC2C3C[C@H](F)C4=CC(=O)C=CC4(C)[C@@]3(Cl)C(O)CC2(C)[C@@]1(OC(=O)c1ccco1)C(=O)CCl` (stereo partly drawn), the Potency in the test listed under Mus musculus [1] was 5.1; in the test listed under Mus musculus [2] it was 1.1.

Turning to `CC(=O)OCC(=O)[C@@]1(OC(=O)c2ccco2)CCC2C3CCC4=CC(=O)C=CC4(C)C3C(O)CC21C` (stereo partly drawn), the Potency in the test filed under Mus musculus [1] is 0.9; in the test filed under Mus musculus [2], 1.3.

As to `C=C1CC2C3CCC4=CC(=O)C=CC4(C)[C@@]3(F)C(O)CC2(C)[C@@]1(OC(=O)c1ccco1)C(=O)COC(C)=O` (stereo partly drawn), the Potency in the test filed under Mus musculus [1] came to 1.1; in the test filed under Mus musculus [2], 0.5.

`C[C@@H]1CC2C3CCC4=CC(=O)C=CC4(C)[C@@]3(F)C(O)CC2(C)[C@@]1(OC(=O)c1ccoc1)C(=O)CCl` (stereo partly drawn): the Potency is recorded as 1.2 in the test listed under Mus musculus [1] and 1 in the test filed under Mus musculus [2].

Turning to `C=C1CC2C3CCC4=CC(=O)C=CC4(C)C3C(O)CC2(C)[C@@]1(OC(=O)c1ccco1)C(=O)COC(C)=O` (stereo partly drawn), the figures for the Potency in the test filed under Mus musculus [1] and in the test filed under Mus musculus [2] were 1.2 and 2.7, respectively.

Turning to `CC(=O)OCC(=O)[C@@]1(OC(=O)c2ccco2)[C@@H](C)CC2C3CCC4=CC(=O)C=CC4(C)[C@@]3(F)C(O)CC21C` (stereo partly drawn), the Potency was 0.2 in the test listed under Mus musculus [1] and 0.5 in the test filed under Mus musculus [2].

On to `CC(=O)OCC(=O)[C@@]1(OC(=O)c2ccco2)[C@H](C)CC2C3C[C@H](F)C4=CC(=O)C=CC4(C)C3C(O)CC21C` (stereo partly drawn), for which the Potency stood at 2.1 in the test listed under Mus musculus [1] and 2.7 in the test listed under Mus musculus [2].

Consider `CCC(=O)OCC(=O)[C@@]1(OC(=O)c2ccco2)[C@H](C)CC2C3CCC4=CC(=O)C=CC4(C)C3C(O)CC21C` (stereo partly drawn), for which the Potency in the test filed under Mus musculus [1] amounted to 1.5; in the test filed under Mus musculus [2] it was 1.1.

On to `C[C@H]1CC2C3CCC4=CC(=O)C=CC4(C)[C@@]3(F)C(O)CC2(C)[C@@]1(OC(=O)c1cccs1)C(=O)CCl` (stereo partly drawn), for which the Potency in the test listed under Mus musculus [1] is recorded as 2.6; in the test filed under Mus musculus [2], 1.3.

`CCCC(=O)OCC(=O)[C@@]1(OC(=O)c2ccco2)[C@H](C)CC2C3CCC4=CC(=O)C=CC4(C)[C@@]3(F)C(O)CC21C` (stereo partly drawn): in the test filed under Mus musculus [2], the Potency is 1.1.

For `C[C@@H]1CC2C3CCC4=CC(=O)C=CC4(C)[C@@]3(Cl)C(O)CC2(C)[C@@]1(OC(=O)c1cccs1)C(=O)CCl` (stereo partly drawn), the Potency in the test listed under Mus musculus [1] was found to be 4.5; in the test listed under Mus musculus [2], 1.2.

As to `C[C@@H]1CC2C3CCC4=CC(=O)C=CC4(C)[C@@]3(F)C(O)CC2(C)[C@@]1(OC(=O)c1ccco1)C(=O)CCl` (stereo partly drawn), the Potency in the test filed under Mus musculus [1] is reported as 2.3; in the test filed under Mus musculus [2] it was 1.6.

With `CCCCC(=O)O[C@]1(C(=O)CO)[C@@H](C)C[C@H]2[C@@H]3CCC4=CC(=O)C=C[C@]4(C)[C@@]3(F)[C@@H](O)C[C@@]21C` [BETAMETHASONE VALERATE], the Potency in the test listed under Mus musculus [1] and in the test listed under Mus musculus [2] was 1 throughout.

For the origin of these results see ChEMBL document CHEMBL1123831, “17-Heteroaroyl esters of corticosteroids. 2. 11 beta-Hydroxy series” (1987).
